ChEMBL document CHEMBL5120943, “Discovery of Novel Pyrazolopyrimidines as Potent, Selective, and Orally Bioavailable Inhibitors of ALK2” (ACS Med Chem Lett, 2022)
Active and inactive are the calls of the source. The calls are words filed in the database; no cut-off is given here.

Tests used:
Activin receptor type-1 [1] = target: T1, Activin receptor type-1 (Homo sapiens, UniProt Q04771); assay: Inhibition of human recombinant N-terminal GST tagged ALK2 (147 to end residues) expressed in baculovirus infected in Sf9 cells assessed as loss of peptide phosphorylation activity using peptide substrate in presence of ATP and measured after 3 hrs by HTRF assay
T1 sequence (Q04771 whole entry): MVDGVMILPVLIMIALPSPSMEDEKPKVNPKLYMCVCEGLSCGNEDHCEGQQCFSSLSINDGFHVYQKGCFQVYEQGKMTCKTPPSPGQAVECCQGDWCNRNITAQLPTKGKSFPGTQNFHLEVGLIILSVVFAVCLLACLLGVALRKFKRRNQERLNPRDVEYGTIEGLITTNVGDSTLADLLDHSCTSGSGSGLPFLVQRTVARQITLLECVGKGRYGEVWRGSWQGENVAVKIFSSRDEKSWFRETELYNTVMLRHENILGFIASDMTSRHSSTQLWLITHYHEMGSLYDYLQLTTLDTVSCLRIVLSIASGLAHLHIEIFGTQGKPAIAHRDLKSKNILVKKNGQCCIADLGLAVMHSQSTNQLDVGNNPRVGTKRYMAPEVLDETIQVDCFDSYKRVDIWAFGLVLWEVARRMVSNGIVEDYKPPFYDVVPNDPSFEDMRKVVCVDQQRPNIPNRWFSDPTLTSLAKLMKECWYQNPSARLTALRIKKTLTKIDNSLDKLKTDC
Procedure, shortened: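 HTRF activity assay measuring loss of ALK2 phosphorylation of a peptide substrate. IC50 values were determined.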

Activin receptor type-1 [2] = target: T1, Activin receptor type-1; assay: Inhibition of ALK2 in human HeLa cells assessed as reduction in BMP-7 induced SMAD1 phosphorylation incubated for 1 hr followed BMP-7 stimulation for 30 mins by HTRF assay; format: cell-based
Procedure, shortened: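 HeLa cells were stimulated with BMP7. Inhibition of BMP7-induced SMAD1 phosphorylation was read by HTRF and an IC50 was derived.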

[3] = Half life in Sprague-Dawley rat at 3 mg/kg, po or 1 mg/kg, iv measured upto 24 hrs post dose by LC/MS/MS analysis; format: ADME, organism-based; conditions: in vivo
[4] = Cmax in Sprague-Dawley rat at 3 mg/kg, po measured upto 24 hrs post dose by LC/MS/MS analysis; format: ADME, organism-based; set-up: dose 3 mg/kg, time < 24 hrs, route po; conditions: in vivo
[5] = Protein binding in human plasma assessed as free fraction measured after 2 hrs by LC-MS/MS analysis; format: ADME, cell-free
[6] = AUC infinity in Sprague-Dawley rat at 3 mg/kg, po measured upto 24 hrs post dose by LC/MS/MS analysis; format: ADME, organism-based; set-up: time < 24 hrs, dose 3 mg/kg, route po; conditions: in vivo
[7] = Metabolic stability in human liver microsomes assessed as intrinsic clearance at 1uM and measured upto 30 mins in presence of NADPH by LC/MS analysis; format: ADME, Microsome; conditions: read-out: CLH (converted)
[8] = Oral bioavailability in Sprague-Dawley rat at 3 mg/kg measured upto 24 hrs post dose by LC/MS/MS analysis; format: ADME, organism-based; conditions: in vivo
[9] = Volume of distribution at steady state in Sprague-Dawley rat at 3 mg/kg, po or 1 mg/kg, iv measured upto 24 hrs post dose by LC/MS/MS analysis; format: ADME, organism-based; conditions: in vivo
[10] = Apparent permeability across apical to basolateral side in human Caco-2 cells at 50 uM incubated for 120 mins by LC/MS/MS analysis
Hepcidin = target: T2, Hepcidin (Homo sapiens, UniProt P81172); assay: Inhibition of Hepcidin in human Huh-7 cells assessed as inhibition of BMP-7 induced hepcidin production incubated for 16 to 24 hrs by ELISA method; format: cell-based
T2 sequence (P81172 whole entry): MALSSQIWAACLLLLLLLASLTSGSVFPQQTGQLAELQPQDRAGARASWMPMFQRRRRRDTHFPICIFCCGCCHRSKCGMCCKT
Procedure, shortened: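 Huh7 liver cells were stimulated with BMP7. Inhibition of secreted hepcidin was measured and an IC50 was derived.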

Mus musculus = assay: In vivo inhibition of ALK2 in C57BL/6 mouse assessed as reduction in hepcidin level in plasma at 10 mg/kg, po measured after 24 hrs post dose; format: functional, organism-based
Cytochrome P450 2C8 = target: T3, Cytochrome P450 2C8 (Homo sapiens, UniProt P10632); assay: Inhibition of CYP2C8 (unknown origin); format: ADME
T3 sequence (P10632 whole entry): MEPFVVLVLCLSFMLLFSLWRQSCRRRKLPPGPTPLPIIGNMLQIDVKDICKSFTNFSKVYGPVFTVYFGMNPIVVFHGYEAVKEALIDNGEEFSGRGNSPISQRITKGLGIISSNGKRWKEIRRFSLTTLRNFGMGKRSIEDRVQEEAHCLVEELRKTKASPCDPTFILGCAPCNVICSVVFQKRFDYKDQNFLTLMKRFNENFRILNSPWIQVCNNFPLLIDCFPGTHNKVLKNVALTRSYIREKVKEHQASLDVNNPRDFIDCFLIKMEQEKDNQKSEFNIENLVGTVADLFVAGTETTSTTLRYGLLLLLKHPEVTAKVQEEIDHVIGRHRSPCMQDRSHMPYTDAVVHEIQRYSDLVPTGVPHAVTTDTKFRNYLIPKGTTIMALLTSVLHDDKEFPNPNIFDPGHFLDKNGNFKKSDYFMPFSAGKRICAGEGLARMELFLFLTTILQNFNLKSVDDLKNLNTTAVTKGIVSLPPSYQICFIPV

hERG (KCNH2) = hERG (KCNH2) (Homo sapiens, UniProt Q12809); assay: Inhibition of human ERG at 1 uM by patch clamp assay relative to control; format: toxicity
Procedure, shortened: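 hERG activity was tested by patch clamp at 1 μM and expressed as percent inhibition.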

[11] = AUC (0 to 24 hrs) in C57BL/6 mouse liver at 10 mg/kg, po; format: ADME, organism-based; set-up: time < 24 hr, dose 10 mg/kg, route po
Procedure, shortened: (§1)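 Female C57BL/6 mice were given a single oral dose of 10 mg/kg. Compound concentrations in liver and plasma were measured, and AUC was calculated over 0–24 h.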

Cytochrome P450 2C19 = Cytochrome P450 2C19 (Homo sapiens, UniProt P33261); assay: Inhibition of CYP2C19 (unknown origin); format: ADME
Cytochrome P450 2B6 = target: T4, Cytochrome P450 2B6 (Homo sapiens, UniProt P20813); assay: Inhibition of CYP2B6 (unknown origin); format: ADME
T4 sequence (P20813 whole entry): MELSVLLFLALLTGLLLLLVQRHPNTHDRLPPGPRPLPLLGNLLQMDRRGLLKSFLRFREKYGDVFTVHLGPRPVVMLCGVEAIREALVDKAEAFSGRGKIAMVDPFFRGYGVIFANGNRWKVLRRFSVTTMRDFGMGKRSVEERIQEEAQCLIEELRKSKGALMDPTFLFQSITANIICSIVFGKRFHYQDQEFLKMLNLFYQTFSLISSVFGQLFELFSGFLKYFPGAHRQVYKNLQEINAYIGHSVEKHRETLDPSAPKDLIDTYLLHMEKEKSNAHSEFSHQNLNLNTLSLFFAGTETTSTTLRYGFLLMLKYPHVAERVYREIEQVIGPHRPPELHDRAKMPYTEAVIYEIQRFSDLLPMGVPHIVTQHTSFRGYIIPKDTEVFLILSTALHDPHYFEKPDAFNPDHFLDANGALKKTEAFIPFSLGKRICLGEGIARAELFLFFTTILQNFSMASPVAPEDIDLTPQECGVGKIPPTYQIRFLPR

Cytochrome P450 2C9 = Cytochrome P450 2C9 (Homo sapiens, UniProt P11712); assay: Inhibition of CYP2C9 (unknown origin); format: ADME
Cytochrome P450 2D6 = Cytochrome P450 2D6 (Homo sapiens, UniProt P10635); assay: Inhibition of CYP2D6 (unknown origin); format: ADME
[12] = AUC (0 to 24 hrs) in C57BL/6 mouse plasma at 10 mg/kg, po; format: ADME, organism-based; set-up: time < 24 hr, dose 10 mg/kg, route po; procedure, shortened: as §1
Cytochrome P450 3A4 = Cytochrome P450 3A4 (Homo sapiens, UniProt P08684); assay: Inhibition of CYP3A4 (unknown origin); format: ADME
Cytochrome P450 1A2 = target: T5, Cytochrome P450 1A2 (Homo sapiens, UniProt P05177); assay: Inhibition of CYP1A2 (unknown origin); format: ADME
T5 sequence (P05177 whole entry): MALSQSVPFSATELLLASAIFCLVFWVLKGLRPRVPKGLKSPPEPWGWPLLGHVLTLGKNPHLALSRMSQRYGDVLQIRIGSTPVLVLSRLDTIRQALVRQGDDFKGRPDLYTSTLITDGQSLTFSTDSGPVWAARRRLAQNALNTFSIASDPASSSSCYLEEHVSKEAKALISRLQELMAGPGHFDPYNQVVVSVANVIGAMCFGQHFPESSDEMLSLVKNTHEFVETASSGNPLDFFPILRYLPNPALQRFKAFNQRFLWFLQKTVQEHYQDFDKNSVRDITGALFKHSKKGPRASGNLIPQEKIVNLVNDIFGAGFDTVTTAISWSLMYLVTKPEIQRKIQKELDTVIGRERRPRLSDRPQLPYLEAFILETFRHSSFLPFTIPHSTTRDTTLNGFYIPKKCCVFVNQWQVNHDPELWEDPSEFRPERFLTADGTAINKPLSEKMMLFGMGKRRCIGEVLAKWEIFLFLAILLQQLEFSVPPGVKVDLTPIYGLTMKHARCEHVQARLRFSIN

[13] = In vivo inhibition of ALK2 in C57BL/6 mouse assessed as reduction in hepcidin level in plasma at 10 mg/kg, po measured after 4 hrs post dose relative to control; format: functional

Cytochrome P450 3A4, sequence (P08684 whole entry): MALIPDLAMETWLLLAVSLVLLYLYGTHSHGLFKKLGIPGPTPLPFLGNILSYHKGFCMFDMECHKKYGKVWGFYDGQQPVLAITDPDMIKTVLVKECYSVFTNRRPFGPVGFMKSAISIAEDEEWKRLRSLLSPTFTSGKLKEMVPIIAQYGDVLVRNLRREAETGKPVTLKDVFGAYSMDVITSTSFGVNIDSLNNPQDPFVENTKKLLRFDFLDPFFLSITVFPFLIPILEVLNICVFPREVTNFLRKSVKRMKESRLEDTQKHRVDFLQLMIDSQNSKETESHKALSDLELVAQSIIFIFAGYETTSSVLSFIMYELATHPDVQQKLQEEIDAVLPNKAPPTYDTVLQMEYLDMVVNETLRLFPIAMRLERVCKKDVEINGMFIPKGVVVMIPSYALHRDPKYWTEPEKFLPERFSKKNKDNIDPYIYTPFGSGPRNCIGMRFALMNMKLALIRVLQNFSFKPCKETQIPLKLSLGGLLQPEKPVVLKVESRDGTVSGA
Cytochrome P450 2D6, sequence (P10635 whole entry): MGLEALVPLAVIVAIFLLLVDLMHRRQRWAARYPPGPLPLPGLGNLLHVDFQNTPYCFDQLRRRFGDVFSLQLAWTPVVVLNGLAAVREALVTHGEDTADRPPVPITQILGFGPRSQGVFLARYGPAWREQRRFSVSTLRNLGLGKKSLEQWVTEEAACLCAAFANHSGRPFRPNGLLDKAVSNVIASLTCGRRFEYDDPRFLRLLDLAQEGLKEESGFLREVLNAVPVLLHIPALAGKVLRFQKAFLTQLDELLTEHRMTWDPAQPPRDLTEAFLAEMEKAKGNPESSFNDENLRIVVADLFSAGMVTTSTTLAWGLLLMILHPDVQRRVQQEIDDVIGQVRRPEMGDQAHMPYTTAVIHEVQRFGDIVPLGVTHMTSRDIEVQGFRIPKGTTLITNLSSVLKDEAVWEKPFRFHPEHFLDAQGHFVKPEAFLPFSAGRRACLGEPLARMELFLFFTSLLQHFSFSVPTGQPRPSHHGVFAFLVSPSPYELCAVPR
Cytochrome P450 2C19, sequence (P33261 whole entry): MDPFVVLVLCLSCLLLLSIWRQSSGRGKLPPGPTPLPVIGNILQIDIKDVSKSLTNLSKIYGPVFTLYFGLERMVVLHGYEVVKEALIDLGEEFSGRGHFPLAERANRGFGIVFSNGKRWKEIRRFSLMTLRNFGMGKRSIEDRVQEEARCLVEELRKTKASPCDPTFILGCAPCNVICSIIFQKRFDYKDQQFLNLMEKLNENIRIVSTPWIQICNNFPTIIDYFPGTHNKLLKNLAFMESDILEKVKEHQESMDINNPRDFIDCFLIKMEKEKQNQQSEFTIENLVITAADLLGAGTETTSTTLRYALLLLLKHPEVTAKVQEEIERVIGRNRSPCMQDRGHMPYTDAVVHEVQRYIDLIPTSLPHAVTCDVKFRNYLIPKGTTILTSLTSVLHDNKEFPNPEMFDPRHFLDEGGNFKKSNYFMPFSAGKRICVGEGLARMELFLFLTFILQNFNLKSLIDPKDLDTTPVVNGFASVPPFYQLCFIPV
hERG (KCNH2), sequence (Q12809 whole entry): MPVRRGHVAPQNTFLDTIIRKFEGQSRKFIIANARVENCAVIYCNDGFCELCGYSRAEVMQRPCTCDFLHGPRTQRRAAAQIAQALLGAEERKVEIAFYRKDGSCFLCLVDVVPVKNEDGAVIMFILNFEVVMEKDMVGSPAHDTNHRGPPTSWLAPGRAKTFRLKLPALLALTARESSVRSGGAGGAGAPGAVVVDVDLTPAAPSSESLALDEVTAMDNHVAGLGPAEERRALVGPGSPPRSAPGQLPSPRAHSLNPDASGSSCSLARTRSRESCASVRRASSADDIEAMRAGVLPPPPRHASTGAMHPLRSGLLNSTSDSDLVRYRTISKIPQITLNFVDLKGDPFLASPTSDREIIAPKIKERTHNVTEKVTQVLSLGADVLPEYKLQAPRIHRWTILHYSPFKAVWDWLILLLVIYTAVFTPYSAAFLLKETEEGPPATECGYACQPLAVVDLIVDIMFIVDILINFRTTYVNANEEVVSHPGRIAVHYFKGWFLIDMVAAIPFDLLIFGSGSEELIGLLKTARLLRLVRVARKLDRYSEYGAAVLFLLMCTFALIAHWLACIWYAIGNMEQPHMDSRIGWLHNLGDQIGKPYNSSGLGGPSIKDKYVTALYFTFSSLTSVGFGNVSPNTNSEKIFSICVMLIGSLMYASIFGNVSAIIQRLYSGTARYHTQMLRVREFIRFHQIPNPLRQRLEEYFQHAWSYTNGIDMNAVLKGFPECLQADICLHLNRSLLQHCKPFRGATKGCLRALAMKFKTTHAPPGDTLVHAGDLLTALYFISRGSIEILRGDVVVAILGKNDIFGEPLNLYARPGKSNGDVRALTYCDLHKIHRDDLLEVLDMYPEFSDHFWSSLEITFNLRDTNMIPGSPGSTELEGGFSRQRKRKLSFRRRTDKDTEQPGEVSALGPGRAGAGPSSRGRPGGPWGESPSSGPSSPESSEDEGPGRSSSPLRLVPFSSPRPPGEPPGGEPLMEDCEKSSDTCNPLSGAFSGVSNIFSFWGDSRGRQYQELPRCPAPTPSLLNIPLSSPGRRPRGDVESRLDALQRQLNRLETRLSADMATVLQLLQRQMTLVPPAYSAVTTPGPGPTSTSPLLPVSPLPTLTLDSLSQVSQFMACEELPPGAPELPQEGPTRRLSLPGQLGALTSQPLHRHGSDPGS
Cytochrome P450 2C9, sequence (P11712 whole entry): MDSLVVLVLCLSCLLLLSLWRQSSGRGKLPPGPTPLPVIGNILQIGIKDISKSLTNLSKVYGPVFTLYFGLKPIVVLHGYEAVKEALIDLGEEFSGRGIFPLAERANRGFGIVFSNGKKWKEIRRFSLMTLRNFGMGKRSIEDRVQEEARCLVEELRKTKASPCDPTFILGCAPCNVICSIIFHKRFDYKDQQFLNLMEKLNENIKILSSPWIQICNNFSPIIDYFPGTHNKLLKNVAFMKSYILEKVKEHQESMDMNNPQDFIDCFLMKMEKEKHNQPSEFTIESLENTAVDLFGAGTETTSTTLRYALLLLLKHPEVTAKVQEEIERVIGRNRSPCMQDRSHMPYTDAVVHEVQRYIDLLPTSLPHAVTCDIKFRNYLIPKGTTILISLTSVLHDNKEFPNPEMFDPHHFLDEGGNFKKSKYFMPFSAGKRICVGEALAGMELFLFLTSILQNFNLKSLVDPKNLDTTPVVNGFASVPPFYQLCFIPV

CCOC(=O)N1C[C@@H](C)N(c2ncc3[nH]nc(-c4ccc(N5CCN[C@H](C)C5)nc4)c3n2)[C@@H](C)C1
IC50 (Activin receptor type-1 [1]): 4.9 nM | IC50 (Activin receptor type-1 [2]): 212 nM

COC(=O)N1C[C@@H](C)N(c2ncc3[nH]nc(-c4ccc(N5CCN[C@H](C)C5)nc4)c3n2)[C@@H](C)C1
half-life [3]: 3.1 h | Cmax [4]: 75 nM | fraction unbound at 2 h [5]: 0.099 | AUC(0-inf) [6]: 0.441 µM·h | CLint scaled at 1 µM [7]: 15 mL/min/kg | bioavailability [8]: 49% | Vdss [9]: 21.9 L/kg | Papp A→B at 2 h, 50 µM [10]: 0.6 ×10⁻⁶ cm/s | IC50 (Activin receptor type-1 [1]): 0.85 nM | IC50 (Hepcidin): 7.3 nM | IC50 (Activin receptor type-1 [2]): 27 nM

COCC(=O)N1C[C@@H](C)N(c2ncc3[nH]nc(-c4ccc(N5CCN[C@H](C)C5)nc4)c3n2)[C@@H](C)C1
IC50 (Activin receptor type-1 [1]): 7.3 nM | IC50 (Activin receptor type-1 [2]): 346 nM

C[C@@H]1CN(c2ccc(-c3n[nH]c4cnc(N5[C@H](C)CNC[C@@H]5C)nc34)cn2)CCN1
IC50 (Activin receptor type-1 [1]): 793 nM

CC(C)C(=O)N1C[C@@H](C)N(c2ncc3[nH]nc(-c4ccc(N5CCN[C@H](C)C5)nc4)c3n2)[C@@H](C)C1
IC50 (Activin receptor type-1 [1]): 8 nM | IC50 (Activin receptor type-1 [2]): 661 nM

COC(=O)N1C[C@@H](C)N(c2ncc3[nH]nc(-c4ccc(N5CCN(C)CC5)cc4)c3n2)[C@@H](C)C1
half-life [3]: 5.7 h | inhibition (Mus musculus): Active | Cmax [4]: 434 nM | IC50 (Cytochrome P450 2C8): > 25000 nM | inhibition at 1 µM (hERG (KCNH2)): < 1% | AUC(0-t) at 24 h [11]: 376 µM·h | fraction unbound at 2 h [5]: 0.043 | IC50 (Cytochrome P450 2C19): > 25000 nM | AUC(0-inf) [6]: 4.05 µM·h | IC50 (Cytochrome P450 2B6): > 25000 nM | IC50 (Cytochrome P450 2C9): > 25000 nM | CLint scaled at 1 µM [7]: 16.7 mL/min/kg | bioavailability [8]: 85% | Vdss [9]: 7.6 L/kg | IC50 (Cytochrome P450 2D6): > 25000 nM | AUC(0-t) at 24 h [12]: 26.2 µM·h | IC50 (Cytochrome P450 3A4): > 25000 nM | Papp A→B at 2 h, 50 µM [10]: 4.5 ×10⁻⁶ cm/s | IC50 (Activin receptor type-1 [1]): 0.98 nM | IC50 (Cytochrome P450 1A2): > 25000 nM | IC50 (Hepcidin): 34 nM | IC50 (Activin receptor type-1 [2]): 61 nM | inhibition in vivo at 10 mg/kg [13]: 80%

CC1CCCCN1c1ncc2[nH]nc(-c3ccc(N4CCN[C@H](C)C4)nc3)c2n1 (stereo partly drawn)
IC50 (Activin receptor type-1 [1]): 8.1 nM

COC(=O)N1C[C@@H](C)N(c2ncc3[nH]nc(-c4ccc(N5CCN(C)CC5)nc4)c3n2)[C@@H](C)C1
IC50 (Hepcidin): 58 nM
